Assay results gathered from unrelated publications.
Each line is one published result; the experiments were not run side by side.
Observed: cell growth or viability

SMILES	cell line	technique	tested at	time	viability
CC(=O)Nc1ccc(/C(C)=N/N=c2\sc(C(C)=O)nn2-c2ccc(C)cc2)cc1	HepG2	MTT	2.5 µM		99.4%
CC(C)(C)c1cnc(CSc2cnc(NC(=O)C3CCN(CCCCCCCCSc4cccc5c4C(=O)N(C4CCC(=O)NC4=O)C5=O)CC3)s2)o1 (stereo not shown)	HH	CCK-8	0.5 µM		0%
CC(=O)c1nn(-c2ccc(C)cc2)/c(=N/N=C(\C)c2ccc(NC(=O)c3ccccc3)cc2)s1	HepG2	MTT	10 µM		6.81%
CC(C)(C)c1cnc(CSc2cnc(NC(=O)C3CCN(CCCCCCCSc4cccc5c4C(=O)N(C4CCC(=O)NC4=O)C5=O)CC3)s2)o1 (stereo not shown)	HH	CCK-8	10 nM		99.5%
CCOC(=O)c1nn(-c2cccc(Cl)c2)/c(=N/N=C(\C)c2ccc(NC(=O)c3ccccc3)cc2)s1	HepG2	MTT	10 µM		3%
CC(=NNC(=O)c1ccccc1Br)c1ccc(Nc2nnc(-c3ccc(Cl)cc3)c3ccccc23)cc1	HepG2	MTT	0.312 µM	24 h	85.4%
CC(C)(C)c1cnc(CSc2cnc(NC(=O)C3CCN(CCCCCSc4cccc5c4CN(C4CCC(=O)NC4=O)C5=O)CC3)s2)o1 (stereo not shown)	HH	CCK-8	10 nM		93.5%
O=C(C=Cc1ccccc1)Nc1ccc(Oc2nnc(-c3ccc(Cl)cc3)c3ccccc23)cc1	HepG2	MTT	5 µM	24 h	2.49%
CC(=O)c1nn(-c2ccccc2Cl)/c(=N/N=C(\C)c2ccc(NC(=O)c3ccccc3)cc2)s1	HepG2	MTT	78 nM		71.7%
CC(=NNC(=O)c1ccccc1Cl)c1ccc(Nc2nnc(-c3ccc(Cl)cc3)c3ccccc23)cc1	HepG2	MTT	2.5 µM	24 h	4.78%
CC(C)(C)c1cnc(CSc2cnc(NC(=O)C3CCN(CCCCSc4cccc5c4C(=O)N(C4CCC(=O)NC4=O)C5=O)CC3)s2)o1 (stereo not shown)	HH	CCK-8	0.5 µM		0%
CC(=NNC(=O)c1ccccc1)c1ccc(Nc2nnc(-c3ccc(Cl)cc3)c3ccccc23)cc1	HepG2	MTT	0.625 µM	24 h	48.7%
CC(=NNC(=O)COc1ccc2c(C)c(Cc3ccccc3)c(=O)oc2c1C)c1ccc(Br)cc1	HepG2	MTT	1.6 µg/mL		54.8%
